Test results: ChEMBL document CHEMBL4177624, “Rationally designed hecogenin thiosemicarbazone analogs as novel MEK inhibitors for the control of breast malignancies” (Bioorg Med Chem, 2017)
The source made the active and inactive calls. The rule behind the calls is not given here.

Columns and labels:
MCF7 = assay: Antiproliferative activity against human MCF7 cells after 72 hrs by MTT assay; type: functional, cell-based; conditions: MCF7, 72 h
Outline: (§1)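 Six human breast carcinoma lines of differing molecular and phenotypic character were each exposed to a range of concentrations for 72 h. Proliferation was read by MTT. Results are given as mean percent viability, with IC₅₀ ± SEM calculated per cell line.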

MDA-MB-468 = assay: Antiproliferative activity against human MDA-MB-468 cells after 72 hrs by MTT assay; type: functional, cell-based; conditions: MDA-MB-468, 72 h; outline: as §1
MDA-MB-231 [1] = assay: Antiproliferative activity against human MDA-MB-231 cells after 72 hrs by MTT assay; type: functional, cell-based; conditions: MDA-MB-231, 72 h
Outline: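 MDA-MB-231 triple-negative breast cancer cells were exposed to a range of concentrations for 72 h. Proliferation was read by MTT. Results are given as mean percent viability versus concentration, with IC₅₀ ± SEM calculated from the curve.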

T47D = assay: Antiproliferative activity against human T47D cells after 72 hrs by MTT assay; type: functional, cell-based; outline: as §1
BT-474 = assay: Antiproliferative activity against human BT474 cells after 72 hrs by MTT assay; type: functional, cell-based; conditions: BT-474, 72 h; outline: as §1
SK-BR-3 = assay: Antiproliferative activity against human SKBR3 cells after 72 hrs by MTT assay; type: functional, cell-based; conditions: SK-BR-3, 72 h; outline: as §1
MDA-MB-231 [2] = assay: Cytotoxicity against human MDA-MB-231 cells at 100 uM after 24 hrs by LDH release assay relative to control; type: functional
Outline: (§2)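 LDH release kit on MDA-MB-231 cells at four doses. LDH in the culture medium used as the marker of plasma membrane damage, expressed as percent cytotoxicity.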

MDA-MB-231 [3] = assay: Cytotoxicity against human MDA-MB-231 cells at 25 uM after 24 hrs by LDH release assay (reference value: 100%); type: functional; outline: as §2
MDA-MB-231 [4] = assay: Cytotoxicity against human MDA-MB-231 cells at 50 uM after 24 hrs by LDH release assay (reference value: 100%); type: functional; outline: as §2
MDA-MB-231 [5] = assay: Cytotoxicity against human MDA-MB-231 cells at 75 uM after 24 hrs by LDH release assay (reference value: 100%); type: functional; outline: as §2
MDA-MB-231 [6] = assay: Cytotoxicity against human MDA-MB-231 cells at 100 uM after 24 hrs by LDH release assay (reference value: 100%); type: functional; outline: as §2
MDA-MB-231 [7] = assay: Antimigratory activity against human MDA-MB-231 cells at 10 to 80 uM after 24 hrs by scratch wound-healing assay; type: functional, cell-based
MDA-MB-231 [8] = assay: Antiinvasive activity against human MDA-MB-231 cells at 80 uM after 24 hrs by cell invasion assay relative to control; type: functional
Outline: (§3)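 Invasion of MDA-MB-231 cells through extracellular matrix coating in a CultreCoat chamber, four doses, 24 h after plating. Non-invaded cells on the upper surface imaged by microscopy. Percent invasion read against vehicle control; IC50 taken from the dose-response curve.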

MDA-MB-231 [9] = assay: Antiinvasive activity against human MDA-MB-231 cells after 24 hrs by cell invasion assay; type: functional, cell-based; conditions: MDA-MB-231, 24 h; outline: as §3
[10] = target: T1, Dual specificity mitogen-activated protein kinase kinase; MEK1/2 (Homo sapiens) (UniProt P36507+Q02750); assay: Inhibition of MEK phosphorylation in human MDA-MB-231 cell lysate at 1.5 to 4 uM after 72 hrs by Western blot analysis
Outline: (§4)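 MDA-MB-231 cells treated with two doses or vehicle, then lysed. Western blot of phosphorylated MEK, ERK (MAPK) and MSK, each compared with vehicle control.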

MDA-MB-231 [11] = assay: Antitumor activity against human GFP-fused MDA-MB-231 cells xenografted in Foxn1nu/Foxn1+ mouse assessed as tumor growth inhibition at 10 mg/kg, ip administered 3 times per week for 28 days relative to control; type: functional; conditions: MDA-MB-231, ip, 672 h, read-out: TGI
Outline: (§5)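 Athymic nude Foxn1nu/Foxn1+ mice given orthotopic MDA-MB-231/GFP implants. Once tumors were palpable (5-day latency), mice received 10 mg/kg ip three times weekly for 28 days; controls got vehicle. Tumor volume tracked by caliper, giving percent growth inhibition at study end. Body weight checked at each dose and toxicity signs observed.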

Mus musculus = assay: Toxicity in Foxn1nu/Foxn1+ mouse xenografted with human GFP-fused MDA-MB-231 cells assessed as reduction in body weight at 10 mg/kg, ip administered 3 times per week for 28 days relative to control; type: organism-based; conditions: in vivo, 672 h; outline: as §5
[12] = target: T1, Dual specificity mitogen-activated protein kinase kinase; MEK1/2 (Homo sapiens); assay: Inhibition of MEK in human MDA-MB-231 cell lysate assessed as reduction in MAPK phosphorylation at 1.5 to 4 uM after 72 hrs by Western blot analysis; outline: as §4
[13] = target: T1, Dual specificity mitogen-activated protein kinase kinase; MEK1/2 (Homo sapiens); assay: Inhibition of MEK in human MDA-MB-231 cell lysate assessed as reduction in MSK phosphorylation at 1.5 to 4 uM after 72 hrs by Western blot analysis; outline: as §4
MCF-10A = assay: Cytotoxicity against human MCF10A cells at 1 to 20 uM by MTT assay; type: cell-based
Outline: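 Immortalized, non-tumorigenic MCF-10A mammary epithelial cells were treated at several concentrations (1-20 μM). Mean percent viability was compared with the matching vehicle control-treated group.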

MDA-MB-231 [14] = assay: Cytotoxicity against human MDA-MB-231 cells at 10 uM after 24 hrs by LDH release assay relative to control; type: functional
MDA-MB-231 [15] = assay: Cytotoxicity against human MDA-MB-231 cells at 1.25 uM after 24 hrs by LDH release assay (reference value: 100%); type: functional
Outline: (§6)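 MDA-MB-231 cells were treated at four concentrations. LDH released into the culture medium through damaged plasma membranes was measured with a commercial LDH cytotoxicity kit and expressed as percent cytotoxicity.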

MDA-MB-231 [16] = assay: Cytotoxicity against human MDA-MB-231 cells at 2.5 uM after 24 hrs by LDH release assay (reference value: 100%); type: functional; outline: as §6
MDA-MB-231 [17] = assay: Cytotoxicity against human MDA-MB-231 cells at 5 uM after 24 hrs by LDH release assay (reference value: 100%); type: functional; outline: as §6
MDA-MB-231 [18] = assay: Cytotoxicity against human MDA-MB-231 cells at 10 uM after 24 hrs by LDH release assay (reference value: 100%); type: functional; outline: as §6
MDA-MB-231 [19] = assay: Antimigratory activity against human MDA-MB-231 cells after 24 hrs by scratch wound-healing assay; type: functional, cell-based
MDA-MB-231 [20] = assay: Antiinvasive activity against human MDA-MB-231 cells at 5 uM after 24 hrs by cell invasion assay relative to control; type: functional
Outline: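 MDA-MB-231 cells were plated in CultreCoat coated-insert invasion chambers and treated at four concentrations or with vehicle. At 24 h post-plating, non-invading cell density on the upper surface was assessed by microscopy. Percent invasion inhibition relative to vehicle was calculated, and IC₅₀ was derived from the dose-response.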

T1 sequence (P36507 whole entry, looked up): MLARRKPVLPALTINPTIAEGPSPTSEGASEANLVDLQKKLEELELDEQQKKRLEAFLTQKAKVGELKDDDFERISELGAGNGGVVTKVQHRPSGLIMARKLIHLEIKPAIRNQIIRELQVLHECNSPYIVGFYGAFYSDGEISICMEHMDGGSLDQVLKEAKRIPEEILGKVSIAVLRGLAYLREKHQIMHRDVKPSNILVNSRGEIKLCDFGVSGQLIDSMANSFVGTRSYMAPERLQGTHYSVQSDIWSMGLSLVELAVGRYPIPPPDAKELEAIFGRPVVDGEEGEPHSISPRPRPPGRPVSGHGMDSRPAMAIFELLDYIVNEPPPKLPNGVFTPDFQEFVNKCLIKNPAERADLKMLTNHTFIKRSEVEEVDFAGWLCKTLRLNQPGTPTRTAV
T1 sequence (Q02750 whole entry, looked up): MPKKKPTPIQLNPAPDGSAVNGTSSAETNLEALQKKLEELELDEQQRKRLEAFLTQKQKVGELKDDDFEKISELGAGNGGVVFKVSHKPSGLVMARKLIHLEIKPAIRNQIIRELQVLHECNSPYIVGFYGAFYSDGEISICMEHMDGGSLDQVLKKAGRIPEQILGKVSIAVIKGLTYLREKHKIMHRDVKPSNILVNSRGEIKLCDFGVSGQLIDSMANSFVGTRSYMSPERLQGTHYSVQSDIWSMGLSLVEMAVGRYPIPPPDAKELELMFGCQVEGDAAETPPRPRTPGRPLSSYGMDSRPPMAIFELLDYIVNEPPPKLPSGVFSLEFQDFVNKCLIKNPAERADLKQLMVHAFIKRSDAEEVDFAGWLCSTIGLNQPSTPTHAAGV

Row | SMILES | IC50 (MCF7) [µM] | IC50 (MDA-MB-468) [µM] | IC50 (MDA-MB-231 [1]) [µM] | IC50 (T47D) [µM] | IC50 (BT-474) [µM] | IC50 (SK-BR-3) [µM] | also measured
1 | C[C@@H]1CC[C@@]2(OC1)O[C@H]1C[C@H]3[C@@H]4CC[C@H]5C[C@@H](O)CC[C@]5(C)[C@H]4CC(=O)[C@]3(C)[C@H]1[C@@H]2C | 31 | 35.2 | 28.7 | 36.6 | 38.2 | 33.3 | Activity (MDA-MB-231 [2]): 27.8%; Activity (MDA-MB-231 [3]): 0.04%; Activity (MDA-MB-231 [4]): 2.72%; Activity (MDA-MB-231 [5]): 10.3%; Activity (MDA-MB-231 [6]): 27.8%; Activity (MDA-MB-231 [7]): Active; Activity (MDA-MB-231 [8]): 86.2%; IC50 (MDA-MB-231 [9]): 37.1 µM; inhibition [10]: Active; inhibition in vivo at 10 mg/kg (MDA-MB-231 [11]): 57.4%; Activity (Mus musculus): Non-Toxic; inhibition [12]: Active; inhibition [13]: Active
2 | Cc1ccccc1NC(=S)N/N=C1\C[C@H]2[C@@H](CC[C@H]3C[C@@H](O)CC[C@@]32C)[C@@H]2C[C@@H]3O[C@]4(CC[C@@H](C)CO4)[C@@H](C)[C@@H]3[C@@]12C | 2.1 | 2.4 | 1.9 | 3 | 2.6 | 2.3 | Activity (MCF-10A): Non-Toxic; Activity (MDA-MB-231 [14]): 5.9%; Activity (MDA-MB-231 [15]): 0.74%; Activity (MDA-MB-231 [16]): 1.27%; Activity (MDA-MB-231 [17]): 1.8%; Activity (MDA-MB-231 [18]): 5.94%; Activity (MDA-MB-231 [19]): Dose-dependent effect; IC50 (MDA-MB-231 [19]; MDA-MB-231, 24 h): 2.5 µM; Activity (MDA-MB-231 [20]): 92.4%; IC50 (MDA-MB-231 [9]): 2.2 µM; inhibition [10]: Active; inhibition in vivo at 10 mg/kg (MDA-MB-231 [11]): 78.1%; Activity (Mus musculus): Non-Toxic; inhibition [12]: Active; inhibition [13]: Active
3 | C[C@@H]1CC[C@@]2(OC1)O[C@H]1C[C@H]3[C@@H]4CC[C@H]5C[C@@H](O)CC[C@]5(C)[C@H]4C/C(=N\NC(=O)Nc4cccc(Cl)c4)[C@]3(C)[C@H]1[C@@H]2C | 9.7 | 10.9 | 10 | 13 | 12 | 9.8 | 
4 | C[C@@H]1CC[C@@]2(OC1)O[C@H]1C[C@H]3[C@@H]4CC[C@H]5C[C@@H](O)CC[C@]5(C)[C@H]4C/C(=N\NC(=S)Nc4ccc(Oc5ccccc5)cc4)[C@]3(C)[C@H]1[C@@H]2C | 27 | 30.8 | 28.1 | > 40 | 31.2 | 29 | 
5 | Cc1ccc(NC(=S)N/N=C2\C[C@H]3[C@@H](CC[C@H]4C[C@@H](O)CC[C@@]43C)[C@@H]3C[C@@H]4O[C@]5(CC[C@@H](C)CO5)[C@@H](C)[C@@H]4[C@@]23C)c(C)c1 | 3 | 3.8 | 2.7 | 5.2 | 3.7 | 4.2 | 
6 | COc1ccc(NC(=S)N/N=C2\C[C@H]3[C@@H](CC[C@H]4C[C@@H](O)CC[C@@]43C)[C@@H]3C[C@@H]4O[C@]5(CC[C@@H](C)CO5)[C@@H](C)[C@@H]4[C@@]23C)cc1 | 10.1 | 11.2 | 9.5 | 14.2 | 10.9 | 11.5 | 

Second part, led by results:

Row | IC50 (MCF7) [µM] | IC50 (MDA-MB-468) [µM] | IC50 (MDA-MB-231 [1]) [µM] | IC50 (T47D) [µM] | IC50 (BT-474) [µM] | IC50 (SK-BR-3) [µM] | SMILES | also measured
7 | 32.4 | > 40 | 25.3 | > 40 | > 40 | 34.9 | C[C@@H]1CC[C@@]2(OC1)O[C@H]1C[C@H]3[C@@H]4CC[C@H]5C[C@@H](OC(=O)c6ccc([N+](=O)[O-])cc6)CC[C@]5(C)[C@H]4CC(=O)[C@]3(C)[C@H]1[C@@H]2C | 
8 | 29.3 | 36.4 | 28 | > 40 | > 40 | 31 | Cc1ccc(S(=O)(=O)NC(=O)N/N=C2\C[C@H]3[C@@H](CC[C@H]4C[C@@H](O)CC[C@@]43C)[C@@H]3C[C@@H]4O[C@]5(CC[C@@H](C)CO5)[C@@H](C)[C@@H]4[C@@]23C)cc1 | 
9 | 7.5 | 8 | 7.3 | 11.5 | 10.3 | 7.9 | C[C@@H]1CC[C@@]2(OC1)O[C@H]1C[C@H]3[C@@H]4CC[C@H]5C[C@@H](O)CC[C@]5(C)[C@H]4C/C(=N\NC(=S)Nc4ccc([N+](=O)[O-])cc4)[C@]3(C)[C@H]1[C@@H]2C | 
